In article PMC6448596 (Cell reports, 2019):

How the values were obtained:
[1] = test system: MA93 FLT3-ITD cells; assay: Proliferation assay; format: cell-based; settings: Homo sapiens, 72 h
Method in brief: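 CellTiter-Glo at 2,000 cells/well. MA93 Ras and MA93 FLT3/ITD were maintained in IMDM/20% FBS. Parental MA93 received IMDM/20% FBS plus 10 ng/mL human SCF, TPO, FLT3L, IL3 and IL6. Dosing used ≥5 two-fold dilutions from 50 μM top, 0.1% DMSO final, in triplicate wells with ≥2 biological replicates. Plates ran 72 h at 37°C, followed by 30 min reagent incubation at RT in the dark. GI50 came from DMSO-normalized luminescence.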

[2] = test system: HL60 cells; assay: Proliferation assay; format: cell-based; settings: Homo sapiens, HL-60, 72 h
Method in brief: (§1)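 CellTiter-Glo, 5,000 cells/well. Cells received 0.1% DMSO or at least five two-fold dilutions of test compound (top 50 μM, final DMSO 0.1%), in triplicate wells and ≥2 biological replicates, for 72 h at 37°C. Reagent was added after equilibration to RT, with 30 min dark incubation before luminescence. Signals were normalized to DMSO wells and GI50 obtained by curve fitting. Curve error bars are SEM.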

[3] = test system: HEL cells; assay: Proliferation assay; format: cell-based; settings: Homo sapiens, 72 h
Method in brief: as §1

[4] = test system: MV4:11 cells; assay: Growth and viability time course; format: cell-based, human
[5] = test system: protein synthesis in MV4:11 cells; assay: Relative protein synthesis rates; format: cell-based, human; settings: MV4:11, 2 μM
Method in brief: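 Cycloheximide 30 min before OPP served as positive control; an OPP-free sample set background. Alexa647 signal was read by flow (≥10,000 events, doublets excluded). Biological triplicate, SEM.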

[6] = test system: Molm13 cells; assay: Proliferation assay; format: cell-based; settings: Homo sapiens, MOLM-13, 72 h
Method in brief: as §1

[7] = biological target: MLL1 complex (Homo sapiens, UniProt P61964); assay: MLL1 HMT assay; format: biochemical
[8] = test system: TP53 mRNA on polysomes in MV4:11 cells; assay: Polysome fractionation with RT-qPCR; format: cell-based, human; settings: MV4:11, 5 μM, 24 h
Method in brief: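 15 × 10^6 MV4:11 cells were treated 24 h with 5 μM test compound or DMSO and lysed 10 min on ice. Target mRNAs in monosomal and polysomal fractions were measured by RT-qPCR and normalized to GAPDH. Values were expressed as percent of total RNA, relative to DMSO.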

[9] = test system: p53 and p21 protein levels in MV4:11 cells; assay: p53/p21 induction western blot; format: cell-based, human; settings: MV4:11, 2 μM, 24 h
Method in brief: (§2)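 Treatment lasted 24 h with test compound or its negative control, at 2 μM in MV4:11 and 3 μM in Molm13. Comparators were 2 μM Nutlin-3 or 0.1% DMSO. Four million cells were PBS-washed and lysed 10 min on ice in Kischkel buffer. p53 and p21 were detected by western blot, with histone H3 as loading control.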

[10] = test system: Molm13 clones CRISPR-targeted with EGFP or p53 gRNA; assay: Proliferation assay in CRISPR-targeted Molm13 clones; format: cell-based; settings: Homo sapiens, MOLM-13, 72 h, Molm13 clone 2p (p53 gRNA), 3-day treatment
[11] = test system: RN2 cells; assay: Proliferation assay; format: cell-based, murine; settings: Mus musculus, 72 h
Method in brief: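 Murine RN2 cells were seeded at 2,500/well and exposed to ≥5 two-fold dilutions (top 50 μM, 0.1% DMSO final) in triplicate wells, with ≥2 biological replicates, for 72 h. MTS reagent was added for 1.25 h at 37°C and absorbance read at 490 nm. Values were normalized to DMSO wells and GI50 fitted. Error bars are SEM.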

[12] = test system: p53 turnover in MV4:11 cells; assay: Cycloheximide; format: cell-based, human; settings: MV4:11, 2 μM, 24 h before CHX
Method in brief: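 Before the cycloheximide chase, MV4:11 cells were pretreated 24 h with 2 μM test compound, 2 μM Nutlin-3 as comparator, or DMSO only. p53 was then followed by immunoblot.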

[13] = test system: p53 and p21 protein levels in Molm13 cells; assay: p53/p21 induction western blot; format: cell-based, human; settings: Molm13, 3 μM, 24 h
Method in brief: as §2

[14] = test system: K562 cells; assay: Proliferation assay; format: cell-based; settings: Homo sapiens, K562, 72 h
Method in brief: as §1

[15] = test system: gene expression in MV4:11 cells; assay: RNA-Seq; format: cell-based, human; settings: overlap of RNA-seq and WDR5 ChIP-seq, MV4:11

`Cc1nc(F)ccc1-c1cc(Cn2ccn(C)c2=N)cc(C(=O)NCc2ccc(Cl)c(Cl)c2)c1` [Compound C6, N-(3,4-Dichlorobenzyl)-3-(6-fluoro-2-methylpyridin-3-yl)-5-((2-imino-3-methyl-2,3-dihydro-1H-imidazol-1-yl)methyl)benzamide] showed a GI50 [1] of 2470 ± 137 nM, a GI50 [2] of 14.8 ± 1.1 µM and a GI50 [3] of over 50 µM. The “inhibition of proliferation, live cells over time” value ([4]; 2 μM (GI50 concentration), 1-6 days) was “inhibition of proliferation can be detected within a few days of treatment”, the “cellular viability over time” value ([4]; 2 μM, between 2 and 6 days of treatment) was “progressive decrease in cellular viability” and the OPP incorporation ([5]; 1 day) was “measurable reduction in OPP incorporation”. The OPP incorporation ([5]; 6 days) was “roughly half of the cells in the C6-treated population incorporated OPP at levels similar to those of cells treated with CHX”, the GI50 [6] was 6.43 ± 0.683 µM and the “specificity of HMT inhibition among all MLL/SET complexes” value [7] was “specific for MLL1, with little activity against other MLL/SET family members”. For the same compound, the “window of selectivity for MLL1 over other MLL/SET complexes” value [7] was at least 250 fold, the IC50 ([7]; MLL1 HMT IC50, H3 peptide as substrate) was about 20 nM and the “polysome-associated mRNAs” value [8] was “promoted an accumulation of polysome-associated mRNAs for TP53”. The “p53 and p21 protein induction” value [9] was “moderately induces p53”, the GI50 [10] was 18 µM and the GI50 [11] was 11.2 ± 1.48 µM. For the same compound, the “p53 turnover in CHX chase” value [12] was “no detectable effects on p53 turnover”, the “p53 and p21 protein induction” value [13] was “p53 and p21 are also induced” and the GI50 [14] was 25.4 ± 2.07 µM. For the same compound, the “number of WDR5-bound genes induced” value [15] was 1 and the “number of WDR5-bound genes repressed” value [15] was 59.
